Measurements from ChEMBL document CHEMBL1255219, “Discovery of a β-d-2'-deoxy-2'-α-fluoro-2'-β-C-methyluridine nucleotide prodrug (PSI-7977) for the treatment of hepatitis C virus” (J Med Chem, 2010).

What was measured:
Hepatitis C virus [1] = assay: Antiviral activity against HCV infected in human clone A cells assessed as inhibition of cellular rRNA replication at 50 uM; assay type: functional, Hepacivirus hominis
Hepatitis C virus [2] = assay: Antiviral activity against HCV infected in human clone A cells; assay type: functional, Hepacivirus hominis; conditions: Hepatitis C virus
Method in brief: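 Clone A replicon cells seeded at 1500 cells/well. Compounds serially diluted in G418-free culture medium and added, then incubated 4 days at 37 °C in 5% CO2. HCV RNA quantified by real-time RT-PCR as ΔCt relative to the mean no-drug control.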

Cynomolgus monkey [3] = assay: Metabolic stability in cynomolgus monkey liver assessed as prodrug level at 50 mg/kg, po; assay type: ADME, organism-based, Macaca fascicularis; parameters: dose 50 mg/kg, route oral; conditions: in vivo
Method in brief: (§1)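 Dogs and cynomolgus monkeys gavaged once daily with 50 mg/kg in 20% w/v hydroxypropyl-β-cyclodextrin for 4 days. At 4 h postdose on day 4, under pentobarbital, the liver was perfused with ice-cold saline via a portal cannula. Five lobe samples were snap-frozen and homogenized in 3 volumes of cold 70% methanol with 20 mM EDTA/EGTA. Prodrug and triphosphate measured by LC/MS/MS.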

Rattus norvegicus [4] = assay: AUC (0 to infinity) in rat liver assessed as 2'-F-2'-C-Methyluridine-5''-TP level at 50 mg/kg, po; assay type: ADME, organism-based; parameters: time infinity, dose 50 mg/kg, route oral; conditions: in vivo
Method in brief: (§2)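 Rats given a single oral gavage dose of 50 mg/kg in 0.5% carboxymethylcellulose sodium, 5 mL/kg. Livers taken at 0.5, 1, 2, 4, 6 and 12 h after CO2 sacrifice and ice-cold saline perfusion, then snap-frozen. Homogenized in 3 volumes of cold 70% methanol with 20 mM EDTA/EGTA. Triphosphate measured by LC/MS/MS (ESI, MRM negative mode), noncompartmental analysis.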

Rattus norvegicus [5] = assay: Cmax in rat liver assessed as 2'-F-2'-C-Methyluridine-5''-TP level at 50 mg/kg, po; assay type: ADME, organism-based; parameters: dose 50 mg/kg, route oral; conditions: in vivo; method in brief: as §2
[6] = Cytotoxicity against human erythroid progenitor cells after 14 to 16 days
[7] = Half life in human liver S9 fraction at 100 uM; assay type: ADME, subcellular
Method in brief: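 Compound at 100 μM in 50 mM K2HPO4 pH 7.4 with 5 mM MgCl2. Started with 4 mg/mL human liver S9 at 37 °C. Samples at 0–24 h quenched with acetonitrile. Parent remaining measured by LC/MS/MS peak area relative to 0 h, and half-life calculated.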

[8] = AUC (0 to t) in cynomolgus monkey plasma at 50 mg/kg, po qd for 4 days; assay type: ADME, organism-based, Macaca fascicularis; parameters: dose 50 mg/kg, route oral
Method in brief: (§3)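 Oral gavage (dog gastric, monkey nasogastric), 50 mg/kg in 20% w/v hydroxypropyl-β-cyclodextrin in water, 2.5 mL/kg, once daily for 4 consecutive days. Blood sampled into K2EDTA at 1, 2, 4, 6, 12 and 24 h postdose on day 3. Prodrug in plasma quantified by LC/MS/MS, noncompartmental analysis.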

[9] = Cmax in cynomolgus monkey plasma at 50 mg/kg, po qd for 4 days; assay type: ADME, organism-based, Macaca fascicularis; parameters: dose 50 mg/kg, route oral; method in brief: as §3
[10] = Tmax in cynomolgus monkey plasma at 50 mg/kg, po qd for 4 days; assay type: ADME, organism-based, Macaca fascicularis; parameters: dose 50 mg/kg, route oral; method in brief: as §3
[11] = AUC (0 to infinity) in cynomolgus monkey plasma at 50 mg/kg, po qd for 4 days; assay type: ADME, organism-based, Macaca fascicularis; parameters: time infinity, dose 50 mg/kg, route oral; method in brief: as §3
Rattus norvegicus [12] = assay: AUC (0 to t) in rat liver assessed as 2'-F-2'-C-Methyluridine-5''-TP level at 50 mg/kg, po; assay type: ADME, organism-based; parameters: dose 50 mg/kg, route oral; conditions: in vivo; method in brief: as §2
Rattus norvegicus [13] = assay: Tmax in rat liver assessed as 2'-F-2'-C-Methyluridine-5''-TP level at 50 mg/kg, po; assay type: ADME, organism-based; parameters: dose 50 mg/kg, route oral; conditions: in vivo; method in brief: as §2
Rattus norvegicus [14] = assay: Toxicity in rat assessed as change in liver weight at 50 to 1800 mg/kg, po after 14 days; assay type: organism-based; parameters: dose 50-1800 mg/kg, route oral; conditions: in vivo, 336 h
Method in brief: (§4)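 Rats (CD SD, 4–5 weeks, 76–100 g) given a single oral dose of 50, 300 or 1800 mg/kg, or vehicle (30% PEG400/30% Tween 20/20% corn oil/20% water). Observed daily for 14 days with daily body weights. Necropsy on day 15 with macroscopic examination and liver and paired kidney weights.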

[15] = AUC (0 to infinity) in dog plasma at 50 mg/kg, po qd for 4 days; assay type: ADME, organism-based, Canis lupus familiaris; parameters: time infinity, dose 50 mg/kg, route oral; method in brief: as §3
Cynomolgus monkey [16] = assay: Metabolic stability in cynomolgus monkey liver assessed as 2'-F-2'-C-Methyluridine-5''-triphosphate level at 50 mg/kg, po; assay type: ADME, organism-based, Macaca fascicularis; parameters: dose 50 mg/kg, route oral; conditions: in vivo; method in brief: as §1
Rattus norvegicus [17] = assay: Toxicity in rat assessed as change in kidney weight at 50 to 1800 mg/kg, po after 14 days; assay type: organism-based; parameters: dose 50-1800 mg/kg, route oral; conditions: in vivo, 336 h; method in brief: as §4
[18] = Tmax in dog plasma at 50 mg/kg, po qd for 4 days; assay type: ADME, organism-based, Canis lupus familiaris; parameters: dose 50 mg/kg, route oral; method in brief: as §3
[19] = Cytotoxicity against HuH7 cells at 100 uM; assay type: cell-based; conditions: human, huh-7, 100 µM
Method in brief: (§5)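 Huh7, HepG2 and BxPC3 cells at 2 × 10^3 per well, CEM at 5 × 10^3 per well. Compound serially diluted from 100 μM, 8 days at 37 °C. MTS added for 2 h, absorbance read at 490 nm with medium-only blanks. CC50 taken relative to untreated cells.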

[20] = Cytotoxicity against human BxPC3 cells at 100 uM; assay type: cell-based; conditions: bxpc-3, 100 µM; method in brief: as §5
[21] = Cmax in dog plasma at 50 mg/kg, po qd for 4 days; assay type: ADME, organism-based, Canis lupus familiaris; parameters: dose 50 mg/kg, route oral; method in brief: as §3
HepG2 = assay: Cytotoxicity against human HepG2 cells at 100 uM; assay type: cell-based; conditions: hepg2, 100 µM; method in brief: as §5
Rattus norvegicus [22] = assay: Toxicity in rat assessed as change in body weight at 50 to 1800 mg/kg, po after 14 days; assay type: organism-based; parameters: dose 50-1800 mg/kg, route oral; conditions: in vivo, 336 h; method in brief: as §4
Canis familiaris [23] = assay: Metabolic stability in dog liver assessed as 2'-F-2'-C-Methyluridine-5''-triphosphate level at 50 mg/kg, po; assay type: ADME, organism-based, Canis lupus familiaris; parameters: dose 50 mg/kg, route oral; conditions: in vivo; method in brief: as §1
[24] = Cytotoxicity against human myeloid progenitor cells after 14 to 16 days
Canis familiaris [25] = assay: Metabolic stability in dog liver assessed as prodrug level at 50 mg/kg, po; assay type: ADME, organism-based, Canis lupus familiaris; parameters: dose 50 mg/kg, route oral; conditions: in vivo; method in brief: as §1
[26] = AUC (0 to t) in dog plasma at 50 mg/kg, po qd for 4 days; assay type: ADME, organism-based, Canis lupus familiaris; parameters: dose 50 mg/kg, route oral; method in brief: as §3
[27] = Permeability by PAMPA assay; assay type: ADME; conditions: read-out: permeability
Method in brief: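 PAMPA with a lecithin-in-dodecane (20 mg/mL) coated filter donor. Donor held 200 μg/mL compound in PBS pH 7.4 with 2% DMSO; acceptor held PBS with 2% DMSO. Left 24 h. Donor and acceptor concentrations measured by LC/MS/MS (MRM), and Pe calculated from concentrations, volumes, filter area and time.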

Rattus norvegicus [28] = assay: Toxicity in rat assessed as mortality at 50 to 1800 mg/kg, po after 14 days; assay type: organism-based; parameters: dose 50-1800 mg/kg, route oral; conditions: in vivo, 336 h; method in brief: as §4
CCRF-CEM = assay: Cytotoxicity against human CEM cells at 100 uM; assay type: cell-based; method in brief: as §5
Rattus norvegicus [29] = assay: Toxicity in rat assessed as change in macroscopic pathology at 50 to 1800 mg/kg, po after 14 days; assay type: organism-based; parameters: dose 50-1800 mg/kg, route oral; conditions: in vivo, 336 h; method in brief: as §4
[30] = Half life in simulated gastric fluid at pH 1.2 at 50 ug/mL; assay type: physicochemical
Method in brief: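 Compound at 50 μg/mL in simulated gastric fluid (pH 1.2) or simulated intestinal fluid (pH 7.5), 37 °C, 20 h. Injected by reverse-phase HPLC every 2 h, peak area at 260 nm. Percent parent remaining relative to 0 h, giving half-life.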

CC(C)OC(=O)[C@H](C)NP(=O)(OC[C@H]1O[C@@H](n2ccc(=O)[nH]c2=O)[C@](C)(F)[C@@H]1O)Oc1ccc(Br)cc1 (stereo partly drawn)
inhibition at 50 µM (Hepatitis C virus [1]): 0%
EC90 (Hepatitis C virus [2]): 0.57 µM

CC(C)OC(=O)[C@H](C)NP(=O)(OC[C@H]1O[C@@H](n2ccc(=O)[nH]c2=O)[C@](C)(F)[C@@H]1O)Oc1ccccc1 (stereo partly drawn)
Drug uptake (Cynomolgus monkey [3]): 177 ng/g
AUC (Rattus norvegicus [4]): 18080 ng·h/g
Cmax (Rattus norvegicus [5]): 1934 ng/g
IC50 [6]: > 50 µM
half-life at 100 µM [7]: 0.57 h
AUC(0-t) at 96 h [8]: 86 ng·h/mL
Cmax [9]: 33 ng/mL
Tmax [10]: 1 h
AUC(0-inf) [11]: 170 ng·h/mL
AUC (Rattus norvegicus [12]): 16796 ng·h/g
Tmax (Rattus norvegicus [13]): 4 h
Activity (Rattus norvegicus [14]): Non-toxic
AUC(0-inf) [15]: 6900 ng·h/mL
Drug uptake (Cynomolgus monkey [16]): 57 ng/g
Activity (Rattus norvegicus [17]): Non-toxic
Tmax [18]: 0.5 h
Activity [19]: Non-toxic
Activity [20]: Non-toxic
Cmax [21]: 6180 ng/mL
Activity (HepG2): Non-toxic
Activity (Rattus norvegicus [22]): Non-toxic
inhibition at 50 µM (Hepatitis C virus [1]): 25.9%
EC90 (Hepatitis C virus [2]): 0.52 µM
Drug uptake (Canis familiaris [23]): 10560 ng/g
IC50 [24]: > 50 µM
Drug uptake (Canis familiaris [25]): 612 ng/g
AUC(0-t) at 96 h [26]: 6890 ng·h/mL
Papp [27]: 0.046 ×10⁻⁶ cm/s
Activity (Rattus norvegicus [28]): Non-toxic
Activity (CCRF-CEM): Non-toxic
Activity (Rattus norvegicus [29]): Non-toxic
half-life at 50 ug/mL [30]: 22 h

COC(=O)CNP(=O)(OC[C@H]1O[C@@H](n2ccc(=O)[nH]c2=O)[C@](C)(F)[C@@H]1O)Oc1ccccc1 (stereo partly drawn)
inhibition at 50 µM (Hepatitis C virus [1]): 0%
EC90 (Hepatitis C virus [2]): 22.1 µM

CCCCOC(=O)[C@H](C)NP(=O)(OC[C@H]1O[C@@H](n2ccc(=O)[nH]c2=O)[C@](C)(F)[C@@H]1O)Oc1ccccc1 (stereo partly drawn)
inhibition at 50 µM (Hepatitis C virus [1]): 79.6%
EC90 (Hepatitis C virus [2]): 0.09 µM

COC(=O)[C@H](CCSC)NP(=O)(OC[C@H]1O[C@@H](n2ccc(=O)[nH]c2=O)[C@](C)(F)[C@@H]1O)Oc1ccccc1 (stereo partly drawn)
inhibition at 50 µM (Hepatitis C virus [1]): 24.1%
EC90 (Hepatitis C virus [2]): 60.1 µM

C[C@H](NP(=O)(OC[C@H]1O[C@@H](n2ccc(=O)[nH]c2=O)[C@](C)(F)[C@@H]1O)Oc1ccccc1)C(=O)Oc1ccccc1 (stereo partly drawn)
inhibition at 50 µM (Hepatitis C virus [1]): 0%
EC90 (Hepatitis C virus [2]): 18.5 µM

CCOC(=O)[C@H](C)NP(=O)(OC[C@H]1O[C@@H](n2ccc(=O)[nH]c2=O)[C@](C)(F)[C@@H]1O)Oc1ccccc1 (stereo partly drawn)
inhibition at 50 µM (Hepatitis C virus [1]): 36.9%
EC90 (Hepatitis C virus [2]): 0.98 µM

COC(=O)[C@H](Cc1c[nH]c2ccccc12)NP(=O)(OC[C@H]1O[C@@H](n2ccc(=O)[nH]c2=O)[C@](C)(F)[C@@H]1O)Oc1ccccc1 (stereo partly drawn)
inhibition at 50 µM (Hepatitis C virus [1]): 68.4%
EC90 (Hepatitis C virus [2]): 15.6 µM

CCOC(=O)[C@H](C)NP(=O)(OC[C@H]1O[C@@H](n2ccc(=O)[nH]c2=O)[C@](C)(F)[C@@H]1O)Oc1ccc(Cl)cc1 (stereo partly drawn)
inhibition at 50 µM (Hepatitis C virus [1]): 0%
EC90 (Hepatitis C virus [2]): 0.39 µM
